# Assay results collected from several papers.
# Cell line: HL-60
# Observed: cell growth or viability
SMILES,test,conditions,IC50 [µM]
FC(F)(F)c1cc(OCc2cc(-c3ccccc3)no2)c2ccccc2n1,MTS,72 h,> 100
Nc1ccccc1NC(=O)c1ccc(Cn2cnc3c(Nc4ccc(Br)cc4F)ncnc32)cc1,MTT,72 h,0.99
COc1cc([C@@H]2c3cc4c(cc3[C@@H](O[C@@H]3O[C@@H]5CO[C@@H](C)O[C@H]5[C@H](O)[C@H]3O)[C@H]3COC(=O)[C@H]23)OCO4)cc(OC)c1O,MTS,72 h,0.3
O=c1cc(OCc2cc(-c3ccc(C(F)(F)F)cc3)no2)c2ccccc2o1,MTS,72 h,> 100
CN1CCc2c(c3ccccc3n2Cc2ccc(C(=O)NO)cc2)C1,CCK-8,48 h,8.87
O=c1cc(OCc2cc(-c3ccccc3)no2)c2ccccc2o1,MTS,72 h,> 100
O=C(NO)c1ccc(Cn2cnc3c(Nc4ccc(F)c(Cl)c4)ncnc32)cc1,MTT,72 h,2.55
COc1cc([C@@H]2c3cc4c(cc3[C@@H](O[C@@H]3O[C@@H]5CO[C@@H](C)O[C@H]5[C@H](O)[C@H]3O)[C@H]3COC(=O)[C@H]23)OCO4)cc(OC)c1O,XTT,75 h,1.22
COc1ccc(Nc2ncnc3c2ncn3Cc2ccc(C(=O)Nc3ccccc3N)cc2)cc1,MTT,72 h,4.12
O=C(CSc1nc2ccccc2s1)N/N=C/c1ccc(OCC(=O)Nc2cccc([N+](=O)[O-])c2)cc1,MTS,72 h,> 100
O=C(NO)c1ccc(Cn2cnc3c(Nc4ccc(Br)cc4F)ncnc32)cc1,MTT,72 h,5.98
O=C(CSc1nc2ccccc2s1)N/N=C/c1ccc(OCC(=O)Nc2ccc([N+](=O)[O-])cc2)cc1,MTS,72 h,16.1
